Screening data deposited in PubChem BioAssay by Broad Institute.
Cneo AK release: Cryptococcus neoformans lysis via adenylate kinase release. 0.2% of 360,000 active. AID 651654. lysis activity, % at 15 µM. C. neoformans lysis, adenylate kinase release luminescence, 4 h; normalised: neutral wells 0, clomiphene wells 100;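 active means mean lysis activity across replicates of at least 80%, whatever share of replicates individually reach that level; inactive means mean lysis activity below 80%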
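Schedule: static 4 h at 37 °C with compound, 1 h detection; system: C. neoformans cells; benchmarks: Clomiphene as positive control; buffer or medium: fresh YPD medium; measure: luminescence rise reflecting yeast cell lysis; measured by: luminescent adenylate kinase detection reagent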
INS-1E GSIS act: GLuc luminescence reporter in INS-1E cells, primary screen for activators of glucose-dependent secretion of insulin; 0.61% of 370,000 active; AID 743287; activation, % at 16.6 µM; INS-1E GLuc reporter insulin secretion, 2-3 h;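 active means lowest replicate activation of at least 40%, so every replicate reaches that level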;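 further: 0% = median of neutral control wells and 100% = median of IBMX positive control wells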
miR-122 sensor: inhibitors of miR-122 in Huh7 cells. 0.3% of 340,000 active. AID 602342. Huh7 miR-122 Renilla luciferase sensor, 48 h; neutral wells = 0, positive control = 100. activation (reporter increase), % at 12.5 µM;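 active means mean replicate activation score at least 90 and every replicate individually at or above 90; inconclusive means only one of the two criteria met; inactive means neither criterion met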;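 further: higher luciferase means less miR-122 activity so hits act as miR-122 inhibitors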
Env fusion inh: HIV envelope-mediated fusion inhibition. HeLa-JRFL Env/CEM21 cell fusion, luciferase. inhibition, % at 12.3 µM. 1.1% of 360,000 active. AID 651610;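 active means mean replicate inhibition score of at least 50 and every replicate individually at or above 50; inconclusive means only one of the two criteria met; inactive means mean below 50 and not all replicates reaching 50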;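 further: 0% = plate neutral controls and 100% = maraviroc near 300 nM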
CFTR F508del cor: correctors of CFTR F508del function in bronchial epithelial cells; AID 720511; activity (quench increase), % at 7.58 µM; CFBE cells, YFP halide quenching; stimulated with forskolin plus potentiator P3; % fluorescence drop versus neutral controls; 0.36% of 350,000 active;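 active means mean added fluorescence quench of at least 8% versus neutral control, with both replicates also reaching 8%; inconclusive means only one of the mean or replicate conditions met; inactive means mean below 8% and not both replicates reaching 8%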;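 further: cells transiently co-express mutant CFTR-F508del with the halide-sensitive YFP; corrector assay measuring rescue of mutant channel to the surface after 24 h compound exposure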
rRNA inh HTS: inhibitors of bacterial rRNA selective over humanized ribosomes; E. coli WT GFP vs humanized-ribosome RFP mutants, fluorescence, 24 h; active compounds read low; DMSO median 0, no signal -100; 1.6% of 350,000 active; GFP signal change (wild-type ribosome), % (test concentration not listed);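 active means significant combined selectivity score with lowered wild-type GFP, culture density cut under 30%, mutant RFP and density less affected; inactive means any of these conditions unmet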
An asterisk follows results filed as active; [ ] = remark or other dose. This is a sample that favours compounds with a hit; in the whole collection about 3.1% have one here.

For C[C@@H]1CN([C@@H](C)CO)C(=O)CCCn2cc(nn2)CO[C@@H]1CN(C)C(=O)NC1CCCC1 the results were Cneo AK release 117*, INS-1E GSIS act 6, miR-122 sensor 21[16.7 µM], Env fusion inh 21[16.7 µM], CFTR F508del cor -4 and rRNA inh HTS 1.
`O=C(Oc1ccc2c(c1)OCO2)c1cc2c(s1)CCC2` gave Cneo AK release -18, INS-1E GSIS act 46*, miR-122 sensor -4 and Env fusion inh 75*.
`O=[N+]([O-])c1cccc(-c2cnc3ccccc3n2)c1` gave Cneo AK release 2, INS-1E GSIS act -14, miR-122 sensor 5, Env fusion inh -27, CFTR F508del cor 0 and rRNA inh HTS 7.
O=C(C[C@@H]1C=C[C@@H](NS(=O)(=O)c2ccc(F)cc2)[C@H](CO)O1)NC1CCCCC1 was read as Cneo AK release 37, INS-1E GSIS act 23, Env fusion inh 28[16.7 µM], CFTR F508del cor 2 and rRNA inh HTS -1.
`O=S(=O)(c1ccc(-c2csc(Nc3ccc(F)cc3)n2)cc1)N1CCCC1` gave Cneo AK release -2, INS-1E GSIS act -2, miR-122 sensor -3, Env fusion inh 4 and rRNA inh HTS -5.
COCCCn1c(-c2ccc(S(=O)(=O)N3CCOCC3)cc2)csc1=Nc1ccccc1 was read as INS-1E GSIS act -29 and Env fusion inh 70*.
Screening C[C@@H]1CN([C@H](C)CO)C(=O)c2cccc(NS(=O)(=O)c3ccc(F)cc3)c2O[C@H]1CN(C)S(=O)(=O)c1ccc(F)cc1 returned Cneo AK release 2, INS-1E GSIS act 12, miR-122 sensor 2[16.7 µM], Env fusion inh -3[16.7 µM], CFTR F508del cor -2 and rRNA inh HTS 0.
`COc1ccc(-c2c[n+](CC(=O)c3ccccc3)c3n2CCCCC3)cc1` gave INS-1E GSIS act 2, Env fusion inh 5, CFTR F508del cor 2 and rRNA inh HTS -49*.
`CCN(C(=O)COC(=O)c1cc(-c2ccccc2)nc2c1c(C)nn2-c1ccc(C)cc1)C1CCS(=O)(=O)C1` (centres undefined) gave INS-1E GSIS act -2, Env fusion inh 5, CFTR F508del cor 8.2* and rRNA inh HTS 20.
Screening COc1ccc(CN/C(C)=C(/C#N)C(N)=O)cc1OC returned Cneo AK release -1, INS-1E GSIS act 65*, miR-122 sensor -5 and Env fusion inh -20.
COC(=O)[C@]12C[C@H](CC(=O)NCc3cccc4ccccc34)C(=O)N(Cc3ccc4c(c3)OCO4)C1=C[C@H](C(C)(C)C)O[C@@H]2C was read as INS-1E GSIS act -9, Env fusion inh 56*, CFTR F508del cor -1 and rRNA inh HTS 19.
Screening Cc1c(CCOC(=O)c2ccccc2)sc[n+]1CC(=O)c1ccc(Br)cc1 returned Cneo AK release 15, INS-1E GSIS act -10, miR-122 sensor -1 and rRNA inh HTS -48*.
For Cc1cc(F)ccc1S(=O)(=O)Nc1ccccc1C(=O)NCc1cccnc1 the results were INS-1E GSIS act 10, Env fusion inh 9, CFTR F508del cor -1 and rRNA inh HTS -24*.
For Cc1ccc(S(=O)(=O)NCc2ccncc2)c(C)c1C the results were INS-1E GSIS act -60, miR-122 sensor 32, Env fusion inh 55*, CFTR F508del cor 4 and rRNA inh HTS 16.
COCCNC(=O)C[C@H]1C[C@H]2c3cc(NC(=O)C4CCC4)ccc3O[C@H]2[C@H](CO)O1 was read as Cneo AK release -14, INS-1E GSIS act -5, miR-122 sensor 8[16.7 µM], Env fusion inh -14[16.7 µM], CFTR F508del cor 0 and rRNA inh HTS 3.
For C[C@H](CO)N1C[C@H](C)[C@H](CN(C)C(=O)Nc2ccc(F)cc2)Oc2ncc(-c3ccc(C#N)cc3)cc2C1=O the results were Cneo AK release -1, INS-1E GSIS act -11, miR-122 sensor 3[16.7 µM], Env fusion inh -11[16.7 µM], CFTR F508del cor 0 and rRNA inh HTS -11.
For CCOc1ccccc1OCCCC(=O)N1CCN(S(=O)(=O)c2ccc(Cl)cc2)CC1 the results were Cneo AK release 1, INS-1E GSIS act -60, miR-122 sensor -11, CFTR F508del cor 1 and rRNA inh HTS -11.
For NC(=O)c1ccccc1NC(=O)/C=C/c1ccc(Cl)cc1 the results were Cneo AK release -3, INS-1E GSIS act 3, miR-122 sensor -8 and Env fusion inh -356.
For COc1cc(N)c(C(O)c2nccc3cc(OC)c(OC)cc23)cc1OC (centres undefined) the results were Cneo AK release -2, INS-1E GSIS act 17, miR-122 sensor -15, Env fusion inh -8, CFTR F508del cor 0 and rRNA inh HTS -8.
`C[C@H](CO)N1C[C@H](C)[C@@H](CN(C)C(=O)Nc2cccc3ccccc23)Oc2ccc(NC(=O)Cc3ccccc3)cc2CC1=O` gave Cneo AK release -25, INS-1E GSIS act -14, miR-122 sensor -6[16.7 µM], Env fusion inh 28[16.7 µM], CFTR F508del cor -1 and rRNA inh HTS 1.
N#CC(CCc1ccc([N+](=O)[O-])cc1)(CCc1ccc([N+](=O)[O-])cc1)C(N)=O was read as Cneo AK release 3, miR-122 sensor -5, CFTR F508del cor 2 and rRNA inh HTS -19*.
`C[C@@H]1CN([C@H](C)CO)C(=O)c2cc(N(C)C)ccc2O[C@@H](C)CCCCO[C@@H]1CN(C)C(=O)CCC(F)(F)F` gave Cneo AK release 3, INS-1E GSIS act -4, miR-122 sensor -4[16.7 µM], Env fusion inh 16[16.7 µM], CFTR F508del cor 0 and rRNA inh HTS 4.
O=C(C1CC1)N1CC2(C1)[C@H](c1ccccc1)[C@@H](CO)N2C(=O)c1cccnc1 was read as INS-1E GSIS act 1, CFTR F508del cor 0 and rRNA inh HTS 3.
`S=c1[nH]nc(-c2ccc(Br)cc2)n1-c1ccc2c(c1)OCCO2` gave Env fusion inh -30, CFTR F508del cor 3 and rRNA inh HTS -14*.
`COc1ccc(NC(=S)Nc2ccc3cn[nH]c3c2)cc1` gave INS-1E GSIS act 0, miR-122 sensor 11, Env fusion inh -23, CFTR F508del cor 2 and rRNA inh HTS 2.
COc1ccc(S(=O)(=O)N2CCCCN3[C@H](CO)[C@@H](c4ccc(C#CC5CC5)cc4)[C@@H]3C2)cc1 was read as Cneo AK release -1, INS-1E GSIS act 6, miR-122 sensor -27[16.7 µM], CFTR F508del cor -5 and rRNA inh HTS 1.
